Source: ChEMBL document CHEMBL1136989, “Targeting human gastrointestinal stromal tumor cells with a quadruplex-binding small molecule” (J Med Chem, 2009)
Activity calls are given as the source filed them. The calls are words filed in the database; no cut-off is given here.

Key:
Nucleic Acid [1] = test: Stabilization of human G4-KIT1 DNA quadruplex assessed as melting temperature by FRET assay; type: nucleic-acid assay
In short: (§1)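 FRET melting of FAM/TAMRA dual-labelled oligonucleotides, annealed at 90°C in 60 mM K+ cacodylate buffer pH 7.4. Final conditions: 200 nM DNA and 500 nM ligand. Fluorescence read at 0.5°C steps from 30 to 100°C, ramping 1°C/min, with excitation 450–495 nm and emission 515–545 nm. Tm taken as the derivative maximum; ΔTm given relative to ligand-free control.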

MCF7 = test: Antiproliferative activity against human MCF7 cells after 96 hrs by SRB assay; type: functional, cell-based; conditions: MCF7, 96 h
In short: (§2)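 Sulforhodamine B assay after 96 hr continuous drug exposure; IC50 in μM taken as the mean of triplicate experiments. GIST882 cells were kept in RPMI 1640 with 15% FBS. HT-29 and MCF-7 were kept in DMEM with 10% FBS, and HGC-27 in MEM with 10% FBS.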

Nucleic Acid [2] = test: Stabilization of human G4-KIT2 DNA quadruplex assessed as melting temperature by FRET assay; type: nucleic-acid assay; in short: as §1
Nucleic Acid [3] = test: Stabilization of synthetic duplex DNA assessed as melting temperature by FRET assay; type: nucleic-acid assay; in short: as §1
[4] = target: Mast/stem cell growth factor receptor Kit (Homo sapiens) (UniProt P10721); test: Reduction in KIT protein expression in human GIST882 cells after 24 hrs by Western blot; type: functional, cell-based
Chain of Mast/stem cell growth factor receptor Kit (Homo sapiens) (P10721 whole entry): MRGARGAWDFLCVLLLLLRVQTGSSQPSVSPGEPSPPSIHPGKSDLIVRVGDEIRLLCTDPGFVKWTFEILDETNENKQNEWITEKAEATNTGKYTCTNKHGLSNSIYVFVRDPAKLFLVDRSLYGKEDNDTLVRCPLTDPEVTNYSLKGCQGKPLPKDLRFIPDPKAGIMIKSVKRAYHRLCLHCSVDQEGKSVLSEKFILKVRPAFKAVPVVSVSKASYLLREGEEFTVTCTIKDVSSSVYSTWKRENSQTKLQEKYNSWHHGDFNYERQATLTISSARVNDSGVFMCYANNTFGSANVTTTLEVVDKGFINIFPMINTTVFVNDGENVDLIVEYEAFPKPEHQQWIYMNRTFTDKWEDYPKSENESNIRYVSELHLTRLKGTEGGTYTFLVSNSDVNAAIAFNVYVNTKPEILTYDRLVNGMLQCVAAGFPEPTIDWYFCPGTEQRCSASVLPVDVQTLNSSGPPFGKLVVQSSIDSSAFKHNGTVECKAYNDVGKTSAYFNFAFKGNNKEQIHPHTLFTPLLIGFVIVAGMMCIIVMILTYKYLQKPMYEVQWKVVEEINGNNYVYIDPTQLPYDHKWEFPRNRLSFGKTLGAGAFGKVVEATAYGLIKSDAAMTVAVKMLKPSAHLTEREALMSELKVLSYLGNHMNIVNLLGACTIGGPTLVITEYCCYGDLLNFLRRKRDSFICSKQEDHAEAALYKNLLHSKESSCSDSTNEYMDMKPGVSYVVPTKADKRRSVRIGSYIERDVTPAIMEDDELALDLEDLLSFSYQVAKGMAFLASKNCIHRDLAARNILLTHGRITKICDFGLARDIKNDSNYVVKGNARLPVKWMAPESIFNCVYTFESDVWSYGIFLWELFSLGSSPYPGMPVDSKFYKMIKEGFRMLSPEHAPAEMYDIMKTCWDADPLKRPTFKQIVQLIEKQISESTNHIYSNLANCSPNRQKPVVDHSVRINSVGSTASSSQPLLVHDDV
In short: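 GIST882 cells (RPMI 1640 + 15% FBS) exposed 24 hr to 0.5 or 1 µM test compound, or imatinib at 5 and 10 µM. Lysates protein-quantified by Bradford, then electrophoresed and immunoblotted for total KIT, with actin blot as loading control; vehicle-treated cells as reference.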

HT-29 = test: Antiproliferative activity against human HT-29 cells after 96 hrs by SRB assay; type: functional, cell-based; conditions: HT-29, 96 h; in short: as §2
Nucleic Acid [5] = test: Stabilization of human G4-telomeric quadruplex assessed as melting temperature by FRET assay; type: nucleic-acid assay; in short: as §1
[6] = target: Mast/stem cell growth factor receptor Kit (Homo sapiens) (UniProt P10721); test: Reduction in KIT mRNA expression in human GIST882 cells after 24 hrs; type: functional, cell-based
In short: (§3)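 GIST882 cells (1×10^6) exposed to drug for 24 hr. Total RNA extracted, and 250 ng used for one-step RT-PCR of KIT, MYC, hTERT and N-RAS. Band levels normalized to GAPDH and to untreated control.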

[7] = Antiproliferative activity against human GIST882 cells after 96 hrs by SRB assay; type: functional, cell-based; conditions: GIST882, 96 h; in short: as §2
HGC-27 = test: Antiproliferative activity against human HGC27 cells after 96 hrs by SRB assay; type: functional, cell-based; conditions: HGC-27, 96 h; in short: as §2
GISTT1 = test: Cytotoxicity against human GISTT1 cells assessed as effect on cell viability after 3 to 6 days by luciferase based luminescence assay; type: functional
In short: (§4)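 CellTiter-Glo luciferase/ATP luminescence viability read-out. Cells plated at 10,000–30,000 per well and grown overnight in serum-containing medium, then dosed for 3 to 6 days alongside a water-solvent control. Signal normalized to control; each point in triplicate. GIST882, GISTT1 and LMS04 were grown in RPMI 1640 with 15% FBS. GIST48 and GIST48B were grown in F10 with 15% FBS, mito+ serum extender and bovine pituitary extract.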

GIST882 [8] = test: Cytotoxicity against human GIST882 cells assessed as effect on cell viability after 3 to 6 days by luciferase based luminescence assay; type: functional; in short: as §4
[9] = target: Mast/stem cell growth factor receptor Kit (Homo sapiens) (UniProt P10721); test: Reduction in KIT mRNA expression in human GIST882 cells at 1 uM after 24 hrs relative to GAPDH level; type: functional, cell-based; design: scale not given: the % may be the effect or the level left; in short: as §3
[10] = Cytotoxicity against human GIST48 cells assessed as effect on cell viability after 3 to 6 days by luciferase based luminescence assay; type: functional; in short: as §4
[11] = Reduction in N-RAS mRNA expression in human GIST882 cells after 24 hrs; type: functional, cell-based; in short: as §3
[12] = target: Telomerase reverse transcriptase (Homo sapiens) (UniProt O14746); test: Inhibition of telomerase in human GIST882 cells at 0.5 uM by TRAP-LIG assay; type: cell-based
Chain of Telomerase reverse transcriptase (Homo sapiens) (O14746 whole entry): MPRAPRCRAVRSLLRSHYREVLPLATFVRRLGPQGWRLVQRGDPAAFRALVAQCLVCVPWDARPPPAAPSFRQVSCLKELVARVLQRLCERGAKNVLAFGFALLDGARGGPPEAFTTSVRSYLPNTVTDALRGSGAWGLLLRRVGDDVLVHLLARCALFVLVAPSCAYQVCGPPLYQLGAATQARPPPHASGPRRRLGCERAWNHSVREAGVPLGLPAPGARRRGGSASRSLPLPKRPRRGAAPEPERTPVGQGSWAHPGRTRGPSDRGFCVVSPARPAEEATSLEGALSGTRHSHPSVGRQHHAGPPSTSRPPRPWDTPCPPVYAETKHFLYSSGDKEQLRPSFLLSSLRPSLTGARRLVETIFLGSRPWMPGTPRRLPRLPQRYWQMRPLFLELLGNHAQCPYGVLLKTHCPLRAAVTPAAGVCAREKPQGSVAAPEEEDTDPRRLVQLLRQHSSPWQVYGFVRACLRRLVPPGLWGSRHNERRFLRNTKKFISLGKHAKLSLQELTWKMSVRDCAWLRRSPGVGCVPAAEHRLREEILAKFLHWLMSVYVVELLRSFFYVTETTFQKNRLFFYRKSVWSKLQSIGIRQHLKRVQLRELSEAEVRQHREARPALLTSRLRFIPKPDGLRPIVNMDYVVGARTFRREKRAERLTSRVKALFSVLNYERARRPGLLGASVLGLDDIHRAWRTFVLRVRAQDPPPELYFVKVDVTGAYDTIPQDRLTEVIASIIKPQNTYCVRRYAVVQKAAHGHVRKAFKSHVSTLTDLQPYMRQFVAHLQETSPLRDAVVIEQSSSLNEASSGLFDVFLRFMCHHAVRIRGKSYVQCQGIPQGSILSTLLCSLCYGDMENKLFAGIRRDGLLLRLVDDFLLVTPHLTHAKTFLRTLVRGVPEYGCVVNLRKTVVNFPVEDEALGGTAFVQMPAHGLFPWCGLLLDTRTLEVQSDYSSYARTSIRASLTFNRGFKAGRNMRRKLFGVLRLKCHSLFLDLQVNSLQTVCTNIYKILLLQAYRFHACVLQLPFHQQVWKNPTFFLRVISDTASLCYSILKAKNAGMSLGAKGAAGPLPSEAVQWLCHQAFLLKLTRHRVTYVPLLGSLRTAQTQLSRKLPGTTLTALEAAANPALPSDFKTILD
In short: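 TRAP-LIG assay on GIST882 cells treated for one week. Cell protein extract in CHAPS lysis buffer was elongated with TS primer in TRAP buffer at 30°C for 10 min, then purified. A second PCR with ACX/TS primers ran 35 cycles. Products were run on 12% PAGE and stained with SYBR green. Ladder intensity was normalized to an untreated-protein positive control after negative-control background subtraction.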

[13] = Reduction in MYC mRNA expression in human GIST882 cells after 24 hrs; type: functional, cell-based; design: scale not given: the % may be the effect or the level left; in short: as §3
GIST48B = test: Cytotoxicity against human GIST48B cells assessed as effect on cell viability after 3 to 6 days by luciferase based luminescence assay; type: functional; in short: as §4
GIST882 [14] = test: Antiproliferative activity against human GIST882 cells at 0.1 uM after 2 weeks; type: functional, cell-based
In short: (§5)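 Long-term proliferation of GIST882 cells under continuous exposure for three weeks at 0.1, 0.25 or 0.5 μM. Growth followed as cumulative population doublings relative to an untreated control arm.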

Homo sapiens = species on record: Homo sapiens; test: Cytotoxicity against human LMSO4 cells assessed as effect on cell viability after 3 to 6 days by luciferase based luminescence assay; type: functional; in short: as §4
[15] = Reduction in telomerase mRNA expression in human GIST882 cells after 24 hrs; type: functional, cell-based; in short: as §3
GIST882 [16] = test: Antiproliferative activity against human GIST882 cells at 0.25 uM after 1 week; type: functional, cell-based; in short: as §5
[17] = target: Mast/stem cell growth factor receptor Kit (Homo sapiens) (UniProt P10721); test: Reduction in KIT protein expression in human GIST882 cells at 1 uM after 24 hrs by Western blot; type: functional, cell-based
In short: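 GIST882 cells treated for 24 hr, compound at 0.5 or 1 μM and imatinib at 5 or 10 μM. Lysate protein measured by Bradford, then electrophoresis and immunoblotting for total KIT with an actin loading control.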

GIST882 [18] = test: Cytotoxicity against human GIST882 cells assessed as growth inhibition at 0.25 uM after 1 week; type: functional, cell-based; in short: as §5
GIST882 [19] = test: Cytotoxicity against human GIST882 cells assessed as growth inhibition at 0.5 uM after 1 week; type: functional, cell-based; in short: as §5
GIST882 [20] = test: Antiproliferative activity against human GIST882 cells at 0.5 uM after 1 week; type: functional, cell-based; in short: as §5

Row | SMILES | ΔTm (Nucleic Acid [1]) [°C] | IC50 (MCF7) [nM] | ΔTm (Nucleic Acid [2]) [°C] | ΔTm (Nucleic Acid [3]) [°C] | Activity [4] | IC50 (HT-29) [nM] | ΔTm (Nucleic Acid [5]) [°C] | Activity [6] | IC50 [7] [nM] | IC50 (HGC-27) [nM] | IC50 [10] [nM] | further results
1 | CN(C)c1ccc(Nc2c3ccc(NC(=O)CCN4CCCC4)cc3nc3cc(NC(=O)CCN4CCCC4)ccc23)cc1 | 6.5 | 2200 | 18.5 | 7.2 | inactive | 2700 | 21.6 | inactive | > 25000 | 2600 | – | –
2 | O=C1c2cc(NCCN3CCCC3)c3c4c(cc(NCCN5CCCC5)c(c24)C(=O)N1CCN1CCCC1)C(=O)N(CCN1CCCC1)C3=O | 11.2 | 20 | 29 | 5.7 | – | 30 | 28.7 | Dose-dependent effect | 1600 | 40 | 500 | Activity (GISTT1): Active; Activity (GIST882 [8]): Active; Activity [9]: 90%; Activity [11]: inactive; Activity [12]: Active; Activity [13]: 25%; Activity (GIST48B): inactive; Activity (GIST882 [14]): Active; Activity (Homo sapiens): inactive; Activity [15]: Active; Activity (GIST882 [16]): Active; Activity [17]: Active; Activity (GIST882 [18]): Active; Activity (GIST882 [19]): Active; Activity (GIST882 [20]): Active
3 | C[n+]1ccc(-c2c3nc(c(-c4cc[n+](C)cc4)c4ccc([nH]4)c(-c4cc[n+](C)cc4)c4ccc([nH]4)c(-c4cc[n+](C)cc4)c4nc2C=C4)C=C3)cc1 [TMPYP4] | 11.1 | 6100 | 21.6 | 8.7 | inactive | 4500 | 27.8 | inactive | 13200 | 2700 | – | –
4 | Cc1ccc(NC(=O)c2ccc(CN3CCN(C)CC3)cc2)cc1Nc1nccc(-c2cccnc2)n1 [IMATINIB] | 0.2 | 11500 | 0.2 | 0.1 | – | 60 | 0.2 | inactive | 1700 | 2400 | 18700 | –
